# Data: ChEMBL document CHEMBL4368930, “Synthesis and anti-HSV activity of tricyclic penciclovir and hydroxybutylguanine derivatives” (Bioorg Med Chem, 2019)
# pEC50, pIC50: −log10 of the molar value.
# Key:
# Human betaherpesvirus 5 [1] = assay: Antiviral activity against Human cytomegalovirus Davis assessed as reduction in virus-induced cytopathogenicity by microscopic analysis; type: functional, organism-based; conditions: Human betaherpesvirus 5, Davis
# K562 = assay: Cytostatic activity against human K562 cells; type: ADME, cell-based
# Z-138 = assay: Cytostatic activity against human Z138 cells; type: ADME, cell-based
# NCI-H460 = assay: Cytostatic activity against human NCI-H460 cells; type: ADME, cell-based
# [2] = Cytostatic activity against human DND41 cells; type: ADME, cell-based
# CAPAN-1 = assay: Cytostatic activity against human Capan1 cells; type: ADME, cell-based
# Human betaherpesvirus 5 [3] = assay: Antiviral activity against Human cytomegalovirus AD169 assessed as reduction in virus-induced cytopathogenicity by microscopic analysis; type: functional, organism-based; conditions: Human betaherpesvirus 5, strain AD169
# TERT-RPE1 = assay: Cytostatic activity against human hTERT-RPE1 cells; type: ADME, cell-based; conditions: RPE-1
# Summary of the method: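 Cell proliferation was measured against the number of cells in untreated controls.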
# HL-60 = assay: Cytostatic activity against human HL60 cells; type: ADME, cell-based
# Human alphaherpesvirus 2 = assay: Antiviral activity against herpes simplex virus 2 G infected in HEL cells assessed as reduction in virus-induced cytopathogenicity by microscopic analysis; type: functional, organism-based; conditions: Human alphaherpesvirus 2, G
# Summary of the method: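 Confluent cell monolayers were inoculated with 100 CCID50 of virus or 20 PFU. After a 1–2 h adsorption, residual virus was removed and cultures were incubated with the test compounds at 200, 40, 8, 1.6 and 0.32 μM. Cytopathicity was scored once it was complete in untreated infected controls.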
# Human alphaherpesvirus 1 [4] = assay: Antiviral activity against herpes simplex virus 1 KOS infected in HEL cells assessed as reduction in virus-induced cytopathogenicity by microscopic analysis; type: functional, organism-based; conditions: Human alphaherpesvirus 1, strain KOS
# Human alphaherpesvirus 3 [5] = assay: Antiviral activity against Varicella-zoster virus Oka harboring thymidine kinase infected in HEL cells assessed as reduction in virus plaque formation; type: functional, organism-based; conditions: Human alphaherpesvirus 3, Oka
# [6] = Cytostatic activity against human HAP1 cells; type: ADME, cell-based
# [7] = Cytotoxicity against HEL cells assessed as effect on cell morphology at 0.32 to 200 uM by microscopic analysis; type: cell-based; conditions: human
# Human alphaherpesvirus 3 [8] = assay: Antiviral activity against thymidine kinase deficient Varicella-zoster virus 07-1 infected in HEL cells assessed as reduction in virus plaque formation; type: functional, organism-based; conditions: Human alphaherpesvirus 3, 07-1, HEL
# Human alphaherpesvirus 1 [9] = assay: Antiviral activity against thymidine kinase deficient and aciclovir resistant herpes simplex virus 1 KOS infected in HEL cells assessed as reduction in virus-induced cytopathogenicity by microscopic analysis; type: functional, organism-based; conditions: Human alphaherpesvirus 1, strain KOS
compound,measurement,setting,value
Nc1nc2c(ncn2CCCCO)c(=O)[nH]1,pEC50,Human betaherpesvirus 5 [1],< 4.00
same,pIC50,K562,< 4.00
same,pIC50,Z-138,< 4.00
same,pIC50,NCI-H460,< 4.00
same,pIC50,[2],< 4.00
same,pIC50,CAPAN-1,4.14
same,pEC50,Human betaherpesvirus 5 [3],< 4.00
same,pIC50,TERT-RPE1,< 4.00
same,pIC50,HL-60,< 4.00
same,pEC50,Human alphaherpesvirus 2,5.68
same,pEC50,Human alphaherpesvirus 1 [4],5.82
same,pEC50,Human alphaherpesvirus 3 [5],4.12
same,pIC50,[6],< 4.00
same,MCC at up to 200 µM,[7],> 100 µM
same,pEC50,Human alphaherpesvirus 3 [8],< 4.00
same,pEC50,Human alphaherpesvirus 1 [9],5.00
Nc1nc2c(ncn2CCC(CO)CO)c(=O)[nH]1 [PENCICLOVIR],pEC50,Human betaherpesvirus 5 [1],< 4.00
same,pIC50,K562,< 4.00
same,pIC50,Z-138,< 4.00
same,pIC50,NCI-H460,< 4.00
same,pIC50,[2],< 4.00
same,pIC50,CAPAN-1,4.03
same,pEC50,Human betaherpesvirus 5 [3],< 4.00
same,pIC50,TERT-RPE1,< 4.00
same,pIC50,HL-60,< 4.00
same,pEC50,Human alphaherpesvirus 2,6.70
same,pEC50,Human alphaherpesvirus 1 [4],6.10
same,pEC50,Human alphaherpesvirus 3 [5],5.46
same,pIC50,[6],< 4.00
same,MCC at up to 200 µM,[7],> 100 µM
same,pEC50,Human alphaherpesvirus 3 [8],4.48
same,pEC50,Human alphaherpesvirus 1 [9],6.70
O=c1c2ncn(CCC(CO)CO)c2nc2[nH]c(-c3ccc4c(c3)OCO4)cn12,pEC50,Human betaherpesvirus 5 [1],< 4.00
same,pIC50,K562,< 4.00
same,pIC50,Z-138,< 4.00
same,pIC50,NCI-H460,< 4.00
same,pIC50,[2],< 4.00
same,pIC50,CAPAN-1,4.10
same,pEC50,Human betaherpesvirus 5 [3],< 4.00
same,pIC50,TERT-RPE1,< 4.00
same,pIC50,HL-60,< 4.00
same,pEC50,Human alphaherpesvirus 2,4.39
same,pEC50,Human alphaherpesvirus 1 [4],4.35
same,pEC50,Human alphaherpesvirus 3 [5],< 4.70
same,pIC50,[6],< 4.00
same,MCC at up to 200 µM,[7],≥ 100 µM
same,pEC50,Human alphaherpesvirus 3 [8],< 4.00
same,pEC50,Human alphaherpesvirus 1 [9],< 4.00
